From ChEMBL document CHEMBL4138235, “Discovery of aliphatic-chain hydroxamates containing indole derivatives with potent class I histone deacetylase inhibitory activities” (Eur J Med Chem, 2018)

Tests used:
[1] = Inhibition of class 1 HDAC in human HeLa nuclear extracts using Boc-Lys(Ac)-AMC as substrate preincubated for 5 mins followed by substrate addition measured after 30 mins by fluorescence assay
PC-3 = assay: Cytotoxicity against human PC3 cells assessed as growth inhibition after 48 hrs by SRB assay; type: functional, cell-based; details: PC-3, 48 h
A549 = assay: Cytotoxicity against human A549 cells assessed as growth inhibition after 48 hrs by SRB assay; type: functional, cell-based; details: A549, 48 h
Histone deacetylase 1 = Histone deacetylase 1 (Homo sapiens, UniProt Q13547); assay: Inhibition of C-terminal FLAG/His-tagged full length recombinant human HDAC1 expressed in baculovirus infected Sf9 insect cells using KI 177 as substrate preincubated for 5 mins followed by substrate addition measured after 30 mins by fluorescence assay
Chain of Histone deacetylase 1 (Q13547 whole entry, the tested form may be a part): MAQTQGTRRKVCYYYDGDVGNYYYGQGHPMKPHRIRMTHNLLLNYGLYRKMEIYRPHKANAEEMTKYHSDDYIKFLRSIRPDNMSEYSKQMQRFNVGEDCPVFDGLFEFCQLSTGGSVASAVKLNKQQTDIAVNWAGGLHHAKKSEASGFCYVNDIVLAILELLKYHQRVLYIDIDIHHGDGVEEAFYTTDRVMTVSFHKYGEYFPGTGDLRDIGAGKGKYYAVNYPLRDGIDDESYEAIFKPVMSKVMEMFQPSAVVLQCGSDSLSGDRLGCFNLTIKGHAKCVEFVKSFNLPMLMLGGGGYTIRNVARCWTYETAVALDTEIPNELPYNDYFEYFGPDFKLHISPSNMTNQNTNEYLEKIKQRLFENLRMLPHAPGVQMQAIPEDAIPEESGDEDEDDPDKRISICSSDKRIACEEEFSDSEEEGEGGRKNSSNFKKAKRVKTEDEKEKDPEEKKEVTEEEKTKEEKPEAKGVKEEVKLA

Histone deacetylase 4 = Histone deacetylase 4 (Homo sapiens, UniProt P56524); assay: Inhibition of N-terminal GST/C-terminal His-tagged recombinant human HDAC4 (648 to 1057 residues) expressed in baculovirus infected Sf9 insect cells using Boc-Lys(TFA)-AMC as substrate preincubated for 5 mins followed by substrate addition measured after 30 mins by fluorescence assay
Chain of Histone deacetylase 4 (P56524 whole entry, the tested form may be a part): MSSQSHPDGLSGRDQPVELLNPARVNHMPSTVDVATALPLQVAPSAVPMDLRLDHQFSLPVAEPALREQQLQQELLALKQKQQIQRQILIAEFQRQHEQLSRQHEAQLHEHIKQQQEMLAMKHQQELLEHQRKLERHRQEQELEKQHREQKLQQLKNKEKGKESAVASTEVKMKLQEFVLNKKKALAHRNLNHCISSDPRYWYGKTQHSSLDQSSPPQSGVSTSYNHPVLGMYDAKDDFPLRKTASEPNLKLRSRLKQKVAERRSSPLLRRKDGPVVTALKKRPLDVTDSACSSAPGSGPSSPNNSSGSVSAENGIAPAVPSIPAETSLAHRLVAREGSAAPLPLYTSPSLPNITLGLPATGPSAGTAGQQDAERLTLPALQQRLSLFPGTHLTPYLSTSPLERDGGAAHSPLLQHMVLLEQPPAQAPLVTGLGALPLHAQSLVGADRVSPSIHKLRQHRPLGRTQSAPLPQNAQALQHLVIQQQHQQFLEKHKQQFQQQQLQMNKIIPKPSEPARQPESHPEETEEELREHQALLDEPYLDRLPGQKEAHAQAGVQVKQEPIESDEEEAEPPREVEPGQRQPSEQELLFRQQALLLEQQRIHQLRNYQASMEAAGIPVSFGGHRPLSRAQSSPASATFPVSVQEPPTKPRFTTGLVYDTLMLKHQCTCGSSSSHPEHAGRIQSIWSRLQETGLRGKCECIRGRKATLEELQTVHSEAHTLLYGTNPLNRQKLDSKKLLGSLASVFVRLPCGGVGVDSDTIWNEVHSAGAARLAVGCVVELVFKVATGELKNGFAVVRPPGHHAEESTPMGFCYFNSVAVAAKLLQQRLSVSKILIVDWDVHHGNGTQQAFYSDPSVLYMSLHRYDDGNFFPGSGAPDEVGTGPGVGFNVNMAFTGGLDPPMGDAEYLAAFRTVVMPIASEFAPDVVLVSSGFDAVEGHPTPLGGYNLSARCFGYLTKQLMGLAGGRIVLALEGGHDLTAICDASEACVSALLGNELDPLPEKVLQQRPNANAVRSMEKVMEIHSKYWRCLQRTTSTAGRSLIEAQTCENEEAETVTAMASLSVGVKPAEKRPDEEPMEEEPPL

Histone deacetylase 9 = Histone deacetylase 9 (Homo sapiens, UniProt Q9UKV0); assay: Inhibition of C-terminal His-tagged recombinant human HDAC9 expressed in baculovirus infected Sf9 insect cells preincubated for 5 mins followed by substrate addition measured after 30 mins by fluorescence assay
Chain of Histone deacetylase 9 (Q9UKV0 whole entry): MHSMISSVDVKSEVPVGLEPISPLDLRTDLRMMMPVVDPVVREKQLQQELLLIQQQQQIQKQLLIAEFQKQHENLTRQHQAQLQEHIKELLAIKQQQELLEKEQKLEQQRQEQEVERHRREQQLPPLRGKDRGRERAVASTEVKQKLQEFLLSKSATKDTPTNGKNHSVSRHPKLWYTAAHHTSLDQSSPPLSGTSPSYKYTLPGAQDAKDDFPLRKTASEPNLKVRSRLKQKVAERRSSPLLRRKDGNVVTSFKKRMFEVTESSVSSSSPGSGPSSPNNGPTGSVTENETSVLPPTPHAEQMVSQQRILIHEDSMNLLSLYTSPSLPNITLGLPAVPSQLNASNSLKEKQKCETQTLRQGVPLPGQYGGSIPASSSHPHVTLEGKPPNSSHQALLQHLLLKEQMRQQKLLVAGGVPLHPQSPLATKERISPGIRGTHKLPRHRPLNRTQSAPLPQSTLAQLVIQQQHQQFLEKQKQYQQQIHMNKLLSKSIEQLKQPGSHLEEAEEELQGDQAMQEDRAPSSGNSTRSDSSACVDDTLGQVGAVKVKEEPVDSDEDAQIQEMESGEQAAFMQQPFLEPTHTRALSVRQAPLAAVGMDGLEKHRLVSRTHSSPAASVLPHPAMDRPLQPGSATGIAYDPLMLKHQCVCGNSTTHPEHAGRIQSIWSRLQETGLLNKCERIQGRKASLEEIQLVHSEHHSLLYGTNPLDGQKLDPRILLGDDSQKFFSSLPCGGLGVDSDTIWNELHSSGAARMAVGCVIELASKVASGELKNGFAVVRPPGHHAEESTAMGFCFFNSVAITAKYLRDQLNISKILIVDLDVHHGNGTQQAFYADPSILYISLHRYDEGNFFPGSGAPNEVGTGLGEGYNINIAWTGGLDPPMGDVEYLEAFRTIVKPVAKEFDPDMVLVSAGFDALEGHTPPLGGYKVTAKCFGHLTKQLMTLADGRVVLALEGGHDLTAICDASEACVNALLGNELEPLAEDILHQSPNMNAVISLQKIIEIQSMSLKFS

[2] = target: T1, Protein deacetylase HDAC6 (Homo sapiens, UniProt Q9UBN7); assay: Inhibition of N-terminal GST-tagged human HDAC6 using Boc-Lys(Ac)-AMC as substrate preincubated for 5 mins followed by substrate addition measured after 30 mins by fluorescence assay
T1 sequence (Q9UBN7 whole entry): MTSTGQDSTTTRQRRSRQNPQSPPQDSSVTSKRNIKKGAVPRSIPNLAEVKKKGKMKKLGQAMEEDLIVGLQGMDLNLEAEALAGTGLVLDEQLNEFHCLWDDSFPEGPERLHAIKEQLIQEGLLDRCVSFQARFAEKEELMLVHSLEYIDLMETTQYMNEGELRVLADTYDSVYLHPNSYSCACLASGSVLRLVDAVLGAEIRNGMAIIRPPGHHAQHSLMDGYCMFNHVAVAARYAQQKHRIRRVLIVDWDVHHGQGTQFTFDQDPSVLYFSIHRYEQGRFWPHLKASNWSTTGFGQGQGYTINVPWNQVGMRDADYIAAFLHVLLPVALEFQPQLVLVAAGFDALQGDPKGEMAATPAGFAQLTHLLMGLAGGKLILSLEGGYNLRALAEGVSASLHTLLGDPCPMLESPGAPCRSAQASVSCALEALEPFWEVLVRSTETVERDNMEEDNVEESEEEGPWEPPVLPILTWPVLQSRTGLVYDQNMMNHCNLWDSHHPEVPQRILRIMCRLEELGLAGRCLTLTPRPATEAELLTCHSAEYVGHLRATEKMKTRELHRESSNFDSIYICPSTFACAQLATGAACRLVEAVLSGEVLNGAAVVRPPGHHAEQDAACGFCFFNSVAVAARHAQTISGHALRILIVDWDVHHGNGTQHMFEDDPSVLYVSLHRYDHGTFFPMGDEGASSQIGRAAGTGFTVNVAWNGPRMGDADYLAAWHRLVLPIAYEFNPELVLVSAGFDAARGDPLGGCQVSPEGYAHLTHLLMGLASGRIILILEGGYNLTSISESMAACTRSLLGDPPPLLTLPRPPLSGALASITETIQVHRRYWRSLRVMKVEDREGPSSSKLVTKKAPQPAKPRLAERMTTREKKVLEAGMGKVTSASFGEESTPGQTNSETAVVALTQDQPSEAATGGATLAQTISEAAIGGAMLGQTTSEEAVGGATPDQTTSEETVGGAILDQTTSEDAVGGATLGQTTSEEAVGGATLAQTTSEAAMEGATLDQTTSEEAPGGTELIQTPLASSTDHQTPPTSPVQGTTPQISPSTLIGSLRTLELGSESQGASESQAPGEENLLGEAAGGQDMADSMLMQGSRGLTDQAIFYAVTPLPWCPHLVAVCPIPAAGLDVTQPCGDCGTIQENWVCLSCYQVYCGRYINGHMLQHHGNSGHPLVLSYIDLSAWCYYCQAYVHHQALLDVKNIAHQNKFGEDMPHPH

Histone deacetylase 5 = Histone deacetylase 5 (Homo sapiens, UniProt Q9UQL6); assay: Inhibition of full length recombinant human HDAC5 preincubated for 5 mins followed by substrate addition measured after 30 mins by fluorescence assay
Chain of Histone deacetylase 5 (Q9UQL6 whole entry): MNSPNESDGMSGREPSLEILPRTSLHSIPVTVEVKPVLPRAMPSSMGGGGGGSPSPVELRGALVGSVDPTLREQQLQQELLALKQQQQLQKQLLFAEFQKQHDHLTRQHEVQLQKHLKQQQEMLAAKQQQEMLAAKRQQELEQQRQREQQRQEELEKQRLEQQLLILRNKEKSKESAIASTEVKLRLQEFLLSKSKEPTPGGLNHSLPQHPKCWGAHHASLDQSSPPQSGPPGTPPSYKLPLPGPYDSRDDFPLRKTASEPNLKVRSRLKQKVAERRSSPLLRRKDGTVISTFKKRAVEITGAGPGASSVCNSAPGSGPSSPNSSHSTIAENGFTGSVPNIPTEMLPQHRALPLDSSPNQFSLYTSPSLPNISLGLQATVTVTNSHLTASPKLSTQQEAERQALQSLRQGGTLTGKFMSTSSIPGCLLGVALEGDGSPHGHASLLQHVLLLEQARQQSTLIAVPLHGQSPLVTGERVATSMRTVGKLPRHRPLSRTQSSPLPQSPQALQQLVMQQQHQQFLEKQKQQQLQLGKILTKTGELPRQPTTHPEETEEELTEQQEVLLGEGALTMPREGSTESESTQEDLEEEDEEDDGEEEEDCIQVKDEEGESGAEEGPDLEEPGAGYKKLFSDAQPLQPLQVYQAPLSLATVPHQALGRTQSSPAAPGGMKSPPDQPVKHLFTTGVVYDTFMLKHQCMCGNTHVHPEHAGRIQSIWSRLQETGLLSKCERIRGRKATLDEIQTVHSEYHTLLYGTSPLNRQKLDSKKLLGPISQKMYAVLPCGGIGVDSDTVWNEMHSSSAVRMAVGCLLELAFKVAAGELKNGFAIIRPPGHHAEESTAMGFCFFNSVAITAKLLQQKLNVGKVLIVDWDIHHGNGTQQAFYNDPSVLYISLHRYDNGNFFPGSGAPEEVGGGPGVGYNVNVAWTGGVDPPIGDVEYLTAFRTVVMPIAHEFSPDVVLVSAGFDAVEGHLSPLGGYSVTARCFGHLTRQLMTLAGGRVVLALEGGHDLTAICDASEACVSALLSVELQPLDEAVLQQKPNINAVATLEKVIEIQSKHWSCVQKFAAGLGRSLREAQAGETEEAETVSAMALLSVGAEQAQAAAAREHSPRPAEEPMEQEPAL

[3] = target: Histone deacetylase 3/Nuclear receptor corepressor 2 (HDAC3/NCoR2) (Homo sapiens, UniProt O15379); assay: Inhibition of C-terminal His-tagged/N-terminal GST-tagged full length recombinant human HDAC3/NcoR2 expressed in baculovirus infected Sf9 insect cells using KI 177 as substrate preincubated for 5 mins followed by substrate addition measured after 30 mins by fluorescence assay
Histone deacetylase 2 [4] = target: T2, Histone deacetylase 2 (Homo sapiens, UniProt Q92769); assay: biochemical; type: cell-based, Sf9
T2 sequence (Q92769 whole entry): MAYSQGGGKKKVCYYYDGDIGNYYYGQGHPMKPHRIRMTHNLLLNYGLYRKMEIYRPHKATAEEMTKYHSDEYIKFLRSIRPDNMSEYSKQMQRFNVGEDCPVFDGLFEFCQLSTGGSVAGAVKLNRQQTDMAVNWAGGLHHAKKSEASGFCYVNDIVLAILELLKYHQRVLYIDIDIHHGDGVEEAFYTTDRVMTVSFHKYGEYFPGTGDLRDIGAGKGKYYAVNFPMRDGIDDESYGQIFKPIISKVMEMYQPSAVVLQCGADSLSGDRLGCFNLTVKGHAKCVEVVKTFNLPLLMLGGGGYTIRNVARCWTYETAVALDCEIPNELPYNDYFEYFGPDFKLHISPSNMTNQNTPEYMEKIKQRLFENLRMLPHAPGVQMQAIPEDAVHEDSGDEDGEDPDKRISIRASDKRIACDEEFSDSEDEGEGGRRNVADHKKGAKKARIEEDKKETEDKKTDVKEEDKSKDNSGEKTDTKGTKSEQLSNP

Homo sapiens = organism: Homo sapiens; assay: Potency index, ratio of SAHA IC50 to test compound IC50 for class 1 HDAC in human HeLa nuclear extracts
In short: (§1)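 Fluorogenic deacetylase assay in 15 mM Tris-HCl pH 8.1, 0.25 mM EDTA, 250 mM NaCl, 10% glycerol. Enzyme and compound preincubated 5 min at 30 °C. Substrates: Boc-Lys(Ac)-AMC for HeLa extract, Boc-Lys(TFA)-AMC for HDAC8, KI 177 for HDAC1/2. Reaction ran 30 min at 30 °C, then trypsin with SAHA developed it 20 min; read at ex 355/em 460 nm. 0.1% DMSO set as 100% and 2 µM SAHA as 0%; run in triplicate; IC50 ratios relative to SAHA.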

Histone deacetylase 8 = target: T3, Histone deacetylase 8 (Homo sapiens, UniProt Q9BY41); assay: Inhibition of C-terminal His-tagged recombinant human HDAC8 (1 to 377 residues) expressed in baculovirus infected Sf9 insect cells using Boc-Lys(TFA)-AMC as substrate preincubated for 5 mins followed by substrate addition measured after 30 mins by fluorescence assay
T3 sequence (Q9BY41 whole entry): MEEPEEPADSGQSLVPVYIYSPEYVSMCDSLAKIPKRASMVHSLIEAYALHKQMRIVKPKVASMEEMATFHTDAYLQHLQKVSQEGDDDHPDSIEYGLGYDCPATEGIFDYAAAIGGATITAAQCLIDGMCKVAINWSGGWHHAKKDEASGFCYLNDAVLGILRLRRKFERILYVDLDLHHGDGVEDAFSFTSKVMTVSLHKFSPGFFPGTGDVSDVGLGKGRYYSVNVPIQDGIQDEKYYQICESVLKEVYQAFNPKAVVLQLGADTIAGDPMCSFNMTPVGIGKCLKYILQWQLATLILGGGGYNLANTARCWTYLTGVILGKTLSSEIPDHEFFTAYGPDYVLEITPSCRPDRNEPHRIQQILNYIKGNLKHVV

Histone deacetylase 7 = target: T4, Histone deacetylase 7 (Homo sapiens, UniProt Q8WUI4); assay: Inhibition of N-terminal GST-tagged human HDAC7 expressed in baculovirus infected Sf9 insect cells preincubated for 5 mins followed by substrate addition measured after 30 mins by fluorescence assay
T4 sequence (Q8WUI4 whole entry): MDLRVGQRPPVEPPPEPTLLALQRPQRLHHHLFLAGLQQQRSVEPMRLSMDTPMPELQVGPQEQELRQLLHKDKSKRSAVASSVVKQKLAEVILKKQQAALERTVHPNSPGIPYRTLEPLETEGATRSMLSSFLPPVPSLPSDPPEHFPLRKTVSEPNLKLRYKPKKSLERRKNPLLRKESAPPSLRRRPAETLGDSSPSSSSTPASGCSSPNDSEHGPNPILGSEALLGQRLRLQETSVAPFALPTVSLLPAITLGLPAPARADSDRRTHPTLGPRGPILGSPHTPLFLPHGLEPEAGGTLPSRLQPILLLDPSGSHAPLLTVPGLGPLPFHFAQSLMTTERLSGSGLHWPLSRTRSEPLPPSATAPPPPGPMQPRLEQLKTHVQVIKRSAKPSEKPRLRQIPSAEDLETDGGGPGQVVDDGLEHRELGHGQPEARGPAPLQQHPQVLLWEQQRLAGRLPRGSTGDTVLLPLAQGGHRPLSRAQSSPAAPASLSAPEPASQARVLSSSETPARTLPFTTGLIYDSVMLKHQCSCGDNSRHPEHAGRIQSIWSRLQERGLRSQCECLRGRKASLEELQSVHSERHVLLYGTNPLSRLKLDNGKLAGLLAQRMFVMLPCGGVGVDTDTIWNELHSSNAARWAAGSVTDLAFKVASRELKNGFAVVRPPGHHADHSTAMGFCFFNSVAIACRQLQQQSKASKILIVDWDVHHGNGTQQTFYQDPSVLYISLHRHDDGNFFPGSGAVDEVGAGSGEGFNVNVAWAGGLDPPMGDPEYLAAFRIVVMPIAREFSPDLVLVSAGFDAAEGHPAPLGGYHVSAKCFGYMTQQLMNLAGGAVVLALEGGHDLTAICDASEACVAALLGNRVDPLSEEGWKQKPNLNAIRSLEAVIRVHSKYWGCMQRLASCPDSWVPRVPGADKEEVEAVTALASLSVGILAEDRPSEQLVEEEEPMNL

Histone deacetylase 2 [5] = target: T2, Histone deacetylase 2; assay: Potency index, ratio of SAHA IC50 to test compound IC50 for full length recombinant human HDAC2 expressed in baculovirus infected Sf9 insect cells; in short: as §1

| SMILES | IC50 [1] [nM] | IC50 (PC-3) [nM] | IC50 (A549) [nM] | other results |
| --- | --- | --- | --- | --- |
| COc1ccc2c(ccn2CCOc2cccc(NC(=O)CCCCC(=O)NO)c2)c1 | 186 | – | – | – |
| COc1cc2ccn(CCCOc3ccc(NC(=O)CCCCCCC(=O)NO)cc3)c2c(OC)c1OC | 139 | 6900 | 5900 | – |
| COc1cc2ccn(CCOc3ccc(NC(=O)CCCCCCC(=O)NO)cc3)c2c(OC)c1OC | 57.2 | 4400 | 4900 | – |
| COc1cc2ccn(CCCOc3ccccc3NC(=O)CCCCCCC(=O)NO)c2c(OC)c1OC | 111 | 3900 | 5000 | – |
| COc1ccc2c(ccn2CCOc2cccc(NC(=O)CCCCCCCC(=O)NO)c2)c1 | 40 | – | – | – |
| COc1ccc2c(ccn2CCOc2cccc(NC(=O)CCCCCCCCC(=O)NO)c2)c1 | 298 | – | – | – |
| COc1cc2ccn(CCCCOc3ccc(NC(=O)CCCCCCC(=O)NO)cc3)c2c(OC)c1OC | 46.4 | 7700 | 9700 | – |
| O=C(CCCCCCC(=O)Nc1cccc(OCCn2ccc3cc(Br)ccc32)c1)NO | 41.3 | – | – | – |
| COc1cc2ccn(CCCCOc3ccccc3NC(=O)CCCCCCC(=O)NO)c2c(OC)c1OC | 111 | 2400 | 4800 | – |
| COc1cc2ccn(CCOc3ccccc3NC(=O)CCCCCCC(=O)NO)c2c(OC)c1OC | 110 | 5600 | 5900 | – |

The next molecules have a lower IC50 [1] than those just listed; values first:

| IC50 [1] [nM] | SMILES | IC50 (PC-3) [nM] | IC50 (A549) [nM] | other results |
| --- | --- | --- | --- | --- |
| 14.9 | COc1ccc2ccn(CCOc3cccc(NC(=O)CCCCCCC(=O)NO)c3)c2c1 | 1800 | 4200 | – |
| 17.8 | COc1cc2ccn(CCCCOc3cccc(NC(=O)CCCCCCC(=O)NO)c3)c2c(OC)c1OC | 2100 | 2400 | IC50 (Histone deacetylase 1): 29.3 nM; IC50 (Histone deacetylase 4): > 10000 nM; IC50 (Histone deacetylase 9): > 10000 nM; IC50 [2]: 8.5 nM; IC50 (Histone deacetylase 5): > 10000 nM; IC50 [3]: 108 nM; IC50 (Histone deacetylase 2 [4]): 1000 nM; Ratio IC50 (Homo sapiens): 2 to 5; IC50 (Histone deacetylase 8): 752 nM; IC50 (Histone deacetylase 7): > 10000 nM |
| 13.5 | COc1cccc2ccn(CCOc3cccc(NC(=O)CCCCCCC(=O)NO)c3)c12 | 1400 | 1900 | – |
| 23.1 | O=C(CCCCCCC(=O)Nc1cccc(OCCn2ccc3ccccc32)c1)NO | – | – | – |
| 11.5 | COc1cc2ccn(CCOc3cccc(NC(=O)CCCCCCC(=O)NO)c3)c2c(OC)c1OC | 1300 | 2400 | Ratio IC50 (Histone deacetylase 2 [5]): 2; IC50 (Histone deacetylase 1): 11.1 nM; IC50 (Histone deacetylase 4): > 10000 nM; IC50 (Histone deacetylase 9): > 10000 nM; IC50 [2]: 9.6 nM; IC50 (Histone deacetylase 5): > 10000 nM; IC50 [3]: 72.5 nM; IC50 (Histone deacetylase 2 [4]): 111 nM; Ratio IC50 (Homo sapiens): 2 to 5; IC50 (Histone deacetylase 8): 421 nM; IC50 (Histone deacetylase 7): > 10000 nM |
| 22.5 | COc1cc2ccn(CCCOc3cccc(NC(=O)CCCCCCC(=O)NO)c3)c2c(OC)c1OC | 2700 | 2700 | Ratio IC50 (Homo sapiens): 2 to 5 |
